Results published in ChEMBL document CHEMBL3608275, “Synthesis, nicotinic acetylcholine receptor binding, in vitro and in vivo pharmacology properties of 3'-(substituted pyridinyl)-deschloroepibatidine analogs” (Bioorg Med Chem, 2015).

Assays:
[1] = target: Neuronal acetylcholine receptor subunit alpha-7 (Rattus norvegicus) (UniProt Q05941); test: Agonist activity at rat alpha7 nAChR expressed in Xenopus laevis oocytes assessed as mean current response at 100 uM by two-electrode voltage clamp electrophysiology assay relative to acetylcholine; type: cell-based
Chain of Neuronal acetylcholine receptor subunit alpha-7 (Rattus norvegicus) (Q05941 whole entry): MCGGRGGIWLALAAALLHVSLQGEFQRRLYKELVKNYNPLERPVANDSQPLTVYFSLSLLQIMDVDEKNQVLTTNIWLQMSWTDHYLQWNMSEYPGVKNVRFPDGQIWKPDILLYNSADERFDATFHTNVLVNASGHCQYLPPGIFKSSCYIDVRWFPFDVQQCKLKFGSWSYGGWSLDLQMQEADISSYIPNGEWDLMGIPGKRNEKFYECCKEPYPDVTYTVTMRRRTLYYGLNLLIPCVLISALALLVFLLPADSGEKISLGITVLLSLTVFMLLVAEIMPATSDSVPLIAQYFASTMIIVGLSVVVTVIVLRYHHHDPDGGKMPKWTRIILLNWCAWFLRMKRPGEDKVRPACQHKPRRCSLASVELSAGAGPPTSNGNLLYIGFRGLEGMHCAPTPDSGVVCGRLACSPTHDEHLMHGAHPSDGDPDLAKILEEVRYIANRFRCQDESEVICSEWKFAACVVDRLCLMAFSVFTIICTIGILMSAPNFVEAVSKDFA

[2] = target: T1, Neuronal acetylcholine receptor; alpha4/beta2 (Rattus norvegicus, UniProt P09483+P12390); test: Displacement of [3H]-epibatidine from alpha4beta2 nAChR in rat cerebral cortex homogenates after 4 hrs by liquid scintillation counting; type: tissue-based
T1 sequence (P09483 whole entry): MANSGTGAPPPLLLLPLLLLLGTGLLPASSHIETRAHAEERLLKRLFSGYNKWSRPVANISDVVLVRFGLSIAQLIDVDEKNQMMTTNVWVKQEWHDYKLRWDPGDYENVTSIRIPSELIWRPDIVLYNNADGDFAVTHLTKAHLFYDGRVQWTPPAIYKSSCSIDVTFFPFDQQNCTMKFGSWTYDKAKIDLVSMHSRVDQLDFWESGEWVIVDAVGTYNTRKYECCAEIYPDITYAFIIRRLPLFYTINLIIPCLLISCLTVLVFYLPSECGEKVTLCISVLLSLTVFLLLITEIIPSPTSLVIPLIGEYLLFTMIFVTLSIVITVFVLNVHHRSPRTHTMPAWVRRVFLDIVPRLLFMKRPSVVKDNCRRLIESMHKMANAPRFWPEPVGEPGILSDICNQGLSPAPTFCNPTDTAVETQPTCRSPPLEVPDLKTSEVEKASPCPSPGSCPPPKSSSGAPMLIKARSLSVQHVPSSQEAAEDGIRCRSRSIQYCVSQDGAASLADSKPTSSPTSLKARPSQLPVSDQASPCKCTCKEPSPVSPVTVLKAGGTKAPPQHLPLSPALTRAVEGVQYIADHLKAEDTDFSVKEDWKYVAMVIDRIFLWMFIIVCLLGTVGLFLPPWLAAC
T1 sequence (P12390 whole entry): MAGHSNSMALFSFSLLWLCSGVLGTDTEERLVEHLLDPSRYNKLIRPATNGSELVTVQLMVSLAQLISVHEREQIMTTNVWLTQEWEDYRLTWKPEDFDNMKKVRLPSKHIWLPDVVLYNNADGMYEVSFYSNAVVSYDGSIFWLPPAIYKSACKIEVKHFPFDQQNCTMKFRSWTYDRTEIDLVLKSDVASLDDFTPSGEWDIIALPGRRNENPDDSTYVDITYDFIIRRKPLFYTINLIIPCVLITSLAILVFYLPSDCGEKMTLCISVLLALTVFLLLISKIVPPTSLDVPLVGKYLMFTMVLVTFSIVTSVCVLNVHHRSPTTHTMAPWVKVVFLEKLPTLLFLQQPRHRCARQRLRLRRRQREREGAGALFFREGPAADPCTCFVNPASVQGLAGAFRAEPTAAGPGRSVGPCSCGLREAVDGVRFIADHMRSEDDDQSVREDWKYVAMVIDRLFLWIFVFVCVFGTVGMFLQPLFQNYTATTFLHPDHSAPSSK

[3] = system: Mus musculus; test: Antinociceptive activity in intratracheally dosed mouse assessed as inhibition of nicotine-induced antinociception after 5 mins by tail-flick assay; type: functional
[4] = system: Mus musculus; test: Antinociceptive activity in sc dosed mouse assessed as reduction of body rectal temperature; type: functional
[5] = target: T2, Neuronal acetylcholine receptor; alpha4/beta2 (Rattus norvegicus) (UniProt P09483+P12390); test: Agonist activity at rat alpha4beta2 nAChR expressed in Xenopus laevis oocytes assessed as mean current response at 100 uM by two-electrode voltage clamp electrophysiology assay relative to acetylcholine; type: cell-based
[6] = target: Neuronal acetylcholine receptor subunit alpha-7 (Rattus norvegicus) (UniProt Q05941); test: Antagonist activity at rat alpha7 nAChR expressed in Xenopus laevis oocytes assessed as inhibition of acetylcholine-induced mean current response by measuring remaining current at 100 uM by two-electrode voltage clamp electrophysiology assay relative to control; values are per cent of control
[7] = system: Mus musculus; test: Antinociceptive activity in mouse assessed as jumping or licking of paw behavior at 10 mg/kg, sc after 5 mins by hot-plate test; type: functional
[8] = target: T1, Neuronal acetylcholine receptor; alpha4/beta2; test: Antagonist activity at rat alpha4beta2 nAChR expressed in Xenopus laevis oocytes assessed as inhibition of acetylcholine-induced mean current response by two-electrode voltage clamp electrophysiology assay; type: cell-based
Method in brief: (§1)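 Rat nAChRs in Xenopus oocytes under two-electrode voltage clamp. […] IC50 is taken from concentration-inhibition curves.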

[9] = target: Neuronal acetylcholine receptor; alpha3/beta4 (Rattus norvegicus, UniProt P04757+P12392); test: Antagonist activity at rat alpha3beta4 nAChR expressed in Xenopus laevis oocytes assessed as inhibition of acetylcholine-induced mean current response by two-electrode voltage clamp electrophysiology assay; type: cell-based; method in brief: as §1
Chain of Neuronal acetylcholine receptor; alpha3/beta4 (P04757 whole entry): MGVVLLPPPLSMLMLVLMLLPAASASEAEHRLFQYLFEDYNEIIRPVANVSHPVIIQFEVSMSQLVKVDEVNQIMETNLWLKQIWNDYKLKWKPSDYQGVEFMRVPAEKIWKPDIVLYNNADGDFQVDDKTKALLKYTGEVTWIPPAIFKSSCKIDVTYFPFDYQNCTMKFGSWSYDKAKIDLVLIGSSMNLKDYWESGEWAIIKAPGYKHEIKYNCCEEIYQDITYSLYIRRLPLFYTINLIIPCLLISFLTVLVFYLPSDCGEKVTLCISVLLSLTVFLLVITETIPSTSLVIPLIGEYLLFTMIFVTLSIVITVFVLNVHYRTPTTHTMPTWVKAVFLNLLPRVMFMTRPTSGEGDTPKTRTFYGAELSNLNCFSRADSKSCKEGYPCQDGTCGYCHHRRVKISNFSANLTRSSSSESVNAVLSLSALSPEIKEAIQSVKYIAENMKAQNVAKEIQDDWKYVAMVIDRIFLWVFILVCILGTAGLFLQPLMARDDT
Chain of Neuronal acetylcholine receptor; alpha3/beta4 (P12392 whole entry): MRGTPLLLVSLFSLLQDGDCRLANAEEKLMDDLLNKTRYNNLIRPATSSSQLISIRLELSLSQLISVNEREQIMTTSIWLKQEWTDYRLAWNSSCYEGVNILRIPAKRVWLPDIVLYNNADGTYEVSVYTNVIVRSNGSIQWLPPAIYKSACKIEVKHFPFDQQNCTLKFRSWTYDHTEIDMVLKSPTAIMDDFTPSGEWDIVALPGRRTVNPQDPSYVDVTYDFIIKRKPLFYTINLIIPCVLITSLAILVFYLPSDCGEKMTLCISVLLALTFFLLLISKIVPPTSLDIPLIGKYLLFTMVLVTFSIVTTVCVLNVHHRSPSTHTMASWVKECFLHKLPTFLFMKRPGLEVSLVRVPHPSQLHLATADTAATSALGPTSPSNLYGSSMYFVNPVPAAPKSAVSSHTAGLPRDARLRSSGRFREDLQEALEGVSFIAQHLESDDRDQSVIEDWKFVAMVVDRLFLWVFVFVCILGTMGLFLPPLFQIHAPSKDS

[10] = target: T2, Neuronal acetylcholine receptor; alpha4/beta2 (Rattus norvegicus); test: Antagonist activity at rat alpha4beta2 nAChR expressed in Xenopus laevis oocytes assessed as inhibition of acetylcholine-induced mean current response by measuring remaining current at 100 uM by two-electrode voltage clamp electrophysiology assay relative to control; values are per cent of control
[11] = system: Mus musculus; test: Antinociceptive activity in mouse assessed as maximum latency at 10 mg/kg, administered as intratracheally after 5 mins by tail-flick assay; type: functional
[12] = system: Mus musculus; test: Antinociceptive activity in sc dosed mouse assessed as spontaneous locomotor activity measured for 10 mins; type: functional
[13] = target: T3, Neuronal acetylcholine receptor; alpha3/beta4 (Rattus norvegicus) (UniProt P04757+P12392); test: Agonist activity at rat alpha3beta4 nAChR expressed in Xenopus laevis oocytes assessed as mean current response at 100 uM by two-electrode voltage clamp electrophysiology assay relative to acetylcholine; type: cell-based
[14] = system: Mus musculus; test: Antinociceptive activity in mouse assessed as inhibition of nicotine-induced antinociception at 1000 ug/kg, sc after 5 mins by hot-plate test; type: functional
[15] = target: T3, Neuronal acetylcholine receptor; alpha3/beta4 (Rattus norvegicus); test: Antagonist activity at rat alpha3beta4 nAChR expressed in Xenopus laevis oocytes assessed as inhibition of acetylcholine-induced mean current response by measuring remaining current at 100 uM by two-electrode voltage clamp electrophysiology assay relative to control; values are per cent of control
[16] = target: Neuronal acetylcholine receptor subunit alpha-7 (Rattus norvegicus, UniProt Q05941); test: Antagonist activity at rat alpha7 nAChR expressed in Xenopus laevis oocytes assessed as inhibition of acetylcholine-induced mean current response by two-electrode voltage clamp electrophysiology assay; type: cell-based; method in brief: as §1
Chain of Neuronal acetylcholine receptor subunit alpha-7 (Q05941 whole entry): as the sequence (Q05941 whole entry) above

[17] = system: Mus musculus; test: Antinociceptive activity in sc dosed mouse assessed as inhibition of nicotine-induced antinociception after 5 mins by hot-plate test; type: functional
[18] = system: Mus musculus; test: Antinociceptive activity in intratracheally dosed mouse assessed as maximum latency after 5 mins by tail-flick assay; details: inhaled or nasal
[19] = system: Mus musculus; test: Antinociceptive activity in sc dosed mouse assessed as jumping or licking of paw behavior after 5 mins by hot-plate test

c1cc(-c2cncc([C@H]3C[C@H]4CC[C@H]3N4)c2)ccn1 (racemic)
Activity [1]: 8.1%
Ki [2]: 220 pM
AD50 [3]: 0.039 mg/kg
ED50 [4]: 5 mg/kg
Activity [5]: 1%
residual activity [6]: 69%
Activity [7]: 4%
IC50 [8]: 7.1 µM
IC50 [9]: 23 µM
residual activity [10]: 3.9%
Activity [11]: 7%
ED50 [12]: 1.76 mg/kg
Activity [13]: 9.5%
inhibition in vivo at 1 mg/kg [14]: 20%
residual activity [15]: 11%
IC50 [16]: 179 µM

Clc1ccc(-c2cncc([C@H]3C[C@H]4CC[C@H]3N4)c2)cn1 (racemic)
Activity [1]: 4.8%
Ki [2]: 120 pM
AD50 [3]: 0.0005 mg/kg
ED50 [4]: 5.5 mg/kg
Activity [5]: 0%
residual activity [6]: 38%
Activity [7]: 17%
IC50 [8]: 2.7 µM
IC50 [9]: 24 µM
residual activity [10]: 4.8%
Activity [11]: 8%
ED50 [12]: 0.56 mg/kg
Activity [13]: 3.1%
inhibition in vivo at 1 mg/kg [14]: 10%
residual activity [15]: 12%
IC50 [16]: 66 µM

Fc1cc(-c2cncc([C@H]3C[C@H]4CC[C@H]3N4)c2)ccn1 (racemic)
Activity [1]: 5.7%
Ki [2]: 180 pM
AD50 [3]: 0.0012 mg/kg
ED50 [4]: 5.2 mg/kg
Activity [5]: 0%
residual activity [6]: 90%
Activity [7]: 34%
IC50 [8]: 2.9 µM
IC50 [9]: 23 µM
residual activity [10]: 8.1%
Activity [11]: 13%
ED50 [12]: 1.78 mg/kg
Activity [13]: 9.5%
inhibition in vivo at 1 mg/kg [14]: 46%
residual activity [15]: 18%
IC50 [16]: 233 µM

Clc1cc(-c2cncc([C@H]3C[C@H]4CC[C@H]3N4)c2)ccn1 (racemic)
Activity [1]: 8.1%
Ki [2]: 290 pM
AD50 [3]: 0.11 mg/kg
ED50 [4]: 6.2 mg/kg
Activity [5]: 0%
residual activity [6]: 47%
Activity [7]: 30%
IC50 [8]: 11 µM
IC50 [9]: 20 µM
residual activity [10]: 5.7%
Activity [11]: 10%
ED50 [12]: 1.6 mg/kg
Activity [13]: 6.5%
inhibition in vivo at 1 mg/kg [14]: 36%
residual activity [15]: 10%
IC50 [16]: 97 µM

c1cncc(-c2cncc([C@H]3C[C@H]4CC[C@H]3N4)c2)c1 (racemic)
Activity [1]: 5.8%
Ki [2]: 810 pM
AD50 [3]: 0.00068 mg/kg
ED50 [4]: 7 mg/kg
Activity [5]: 0%
residual activity [6]: 59%
Activity [7]: 14%
IC50 [8]: 6.4 µM
IC50 [9]: 22 µM
residual activity [10]: 5.3%
Activity [11]: 3%
ED50 [12]: 3 mg/kg
Activity [13]: 4.5%
AD50 [17]: 2 mg/kg
residual activity [15]: 14%
IC50 [16]: 117 µM

c1cnc2cc3c(cc2n1)[C@@H]1CNC[C@H]3C1 [VARENICLINE]
Activity [1]: 74%
AD50 [3]: 0.0002 mg/kg
ED50 [4]: 2.8 mg/kg
Activity [5]: 13%
Activity [7]: 10%
Activity [11]: 11%
ED50 [12]: 2.1 mg/kg
Activity [13]: 66%
AD50 [17]: 0.47 mg/kg

Fc1ccc(-c2cncc([C@H]3C[C@H]4CC[C@H]3N4)c2)cn1 (racemic)
Activity [1]: 0%
Ki [2]: 130 pM
AD50 [3]: 0.002 mg/kg
ED50 [4]: 2.78 mg/kg
Activity [5]: 0%
residual activity [6]: 36%
Activity [7]: 10%
IC50 [8]: 1.3 µM
IC50 [9]: 33 µM
residual activity [10]: 7.9%
Activity [11]: 10%
ED50 [12]: 0.69 mg/kg
Activity [13]: 5.5%
inhibition in vivo at 1 mg/kg [14]: 10%
residual activity [15]: 41%
IC50 [16]: 60 µM

CN1CCC[C@H]1c1cccnc1 [NICOTINE]
Activity [1]: 43%
ED50 [18]: 1.3 mg/kg
ED50 [4]: 1 mg/kg
Activity [5]: 40%
ED50 [19]: 0.65 mg/kg
ED50 [12]: 0.5 mg/kg
Activity [13]: 37%

COc1ccc(-c2cncc([C@H]3C[C@H]4CC[C@H]3N4)c2)cn1 (racemic)
Activity [1]: 1.2%
Ki [2]: 270 pM
AD50 [3]: 0.0005 mg/kg
ED50 [4]: 5.5 mg/kg
Activity [5]: 0%
residual activity [6]: 18%
Activity [7]: 17%
IC50 [8]: 1.8 µM
IC50 [9]: 8.2 µM
residual activity [10]: 4.5%
Activity [11]: 8%
ED50 [12]: 0.56 mg/kg
Activity [13]: 2.4%
inhibition in vivo at 1 mg/kg [14]: 10%
residual activity [15]: 8.4%
IC50 [16]: 30 µM

Clc1ccc([C@H]2C[C@H]3CC[C@H]2N3)cn1
Activity [1]: 150%
ED50 [18]: 0.006 mg/kg
ED50 [4]: 0.004 mg/kg
Activity [5]: 131%
ED50 [19]: 0.004 mg/kg
ED50 [12]: 0.001 mg/kg
Activity [13]: 97%

COc1cc(-c2cncc([C@H]3C[C@H]4CC[C@H]3N4)c2)ccn1 (racemic)
Activity [1]: 16%
Ki [2]: 94 pM
AD50 [3]: 0.0003 mg/kg
ED50 [4]: 10 mg/kg
Activity [5]: 0%
residual activity [6]: 47%
Activity [7]: 50%
IC50 [8]: 1.2 µM
IC50 [9]: 13 µM
residual activity [10]: 4%
Activity [11]: 14%
Activity [13]: 6.1%
AD50 [17]: 0.9 mg/kg
residual activity [15]: 7.2%
IC50 [16]: 114 µM
